According to ChEMBL document CHEMBL3763128, “Synthesis and antibacterial evaluation of novel 4″-glycyl linked quinolyl-azithromycins with potent activity against macrolide-resistant pathogens” (2016):
Values after ≈ are worked out from the molar mass of the structure shown.

Assays:
Format in all cases: functional
Streptococcus pyogenes [1] = assay: Antibacterial activity against erythromycin-susceptible Streptococcus pyogenes by agar microdilution method
Method in brief: (§1)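 MIC by agar microdilution following NCCLS guidelines. Values in μg/mL. Only differences of more than one twofold dilution were treated as significant. Ery-S denotes erythromycin-susceptible strains.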

Haemophilus influenzae = assay: Antibacterial activity against Haemophilus influenzae by agar microdilution method; method in brief: as §1
Streptococcus pyogenes [2] = assay: Antibacterial activity against efflux mediated macrolide resistant Streptococcus pyogenes by agar microdilution method
Method in brief: (§2)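 Agar microdilution per NCCLS guidelines; MIC reported in μg/mL; differences treated as significant only when more than a factor of 2 (one dilution) apart.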

Staphylococcus aureus [3] = assay: Antibacterial activity against efflux mediated macrolide resistant Staphylococcus aureus by agar microdilution method; method in brief: as §2
Streptococcus pneumoniae [4] = assay: Antibacterial activity against constitutive macrolide-lincosamide-streptogramin B resistant Streptococcus pneumoniae by agar microdilution method; method in brief: as §2
Streptococcus pneumoniae [5] = assay: Antibacterial activity against erythromycin-susceptible Streptococcus pneumoniae by agar microdilution method; method in brief: as §1
Staphylococcus aureus [6] = assay: Antibacterial activity against erythromycin-susceptible Staphylococcus aureus by agar microdilution method; method in brief: as §1
Moraxella catarrhalis = assay: Antibacterial activity against Moraxella catarrhalis by agar microdilution method; method in brief: as §1
Staphylococcus aureus [7] = assay: Antibacterial activity against inducibly macrolide-lincosamide-streptogramin B resistant Staphylococcus aureus by agar microdilution method; method in brief: as §2
Streptococcus pyogenes [8] = assay: Antibacterial activity against constitutive macrolide-lincosamide-streptogramin B resistant Streptococcus pyogenes by agar microdilution method; method in brief: as §2
Streptococcus pyogenes [9] = assay: Antibacterial activity against inducibly macrolide-lincosamide-streptogramin B resistant Streptococcus pyogenes by agar microdilution method; method in brief: as §2
Staphylococcus aureus [10] = assay: Antibacterial activity against constitutive macrolide-lincosamide-streptogramin B resistant Staphylococcus aureus by agar microdilution method; method in brief: as §2
Streptococcus pneumoniae [11] = assay: Antibacterial activity against efflux mediated macrolide resistant Streptococcus pneumoniae by agar microdilution method; method in brief: as §2

With `CCC1OC(=O)[C@H](C)[C@@H](O[C@H]2C[C@@](C)(OC)[C@@H](OC(=O)CNCCCNCCOCCOCCNc3cc4c(cc3F)c(=O)c(C(=O)O)cn4C3CC3)[C@H](C)O2)C(C)[C@@H](O[C@@H]2O[C@H](C)C[C@H](N(C)C)[C@H]2O)[C@](C)(O)C[C@@H](C)CN(C)[C@H](C)[C@@H](O)[C@]1(C)O` (single isomer, unassigned) the MIC (Streptococcus pyogenes [1]) was ≤ 0.125 µg/mL, the MIC (Haemophilus influenzae) was 4 µg/mL (≈ 3.23 µM) and the MIC (Streptococcus pyogenes [2]) was 1 µg/mL (≈ 0.807 µM). For the same compound, the MIC (Staphylococcus aureus [3]) was 2 µg/mL (≈ 1.61 µM), the MIC (Streptococcus pneumoniae [4]) was 2 µg/mL (≈ 1.61 µM) and the MIC (Streptococcus pneumoniae [5]) was ≤ 0.125 µg/mL. For the same compound, the MIC (Staphylococcus aureus [6]) was ≤ 0.125 µg/mL, the MIC (Moraxella catarrhalis) was 2 µg/mL (≈ 1.61 µM) and the MIC (Staphylococcus aureus [7]) was 4 µg/mL (≈ 3.23 µM). The MIC (Streptococcus pyogenes [8]) was 4 µg/mL (≈ 3.23 µM), the MIC (Streptococcus pyogenes [9]) was 0.5 µg/mL (≈ 0.403 µM) and the MIC (Staphylococcus aureus [10]) was > 64 µg/mL. The MIC (Streptococcus pneumoniae [11]) was 1 µg/mL (≈ 0.807 µM).
In the case of `CCC1OC(=O)[C@H](C)[C@@H](O[C@H]2C[C@@](C)(OC)[C@@H](OC(=O)CNCCCNCCOCCNc3cc4c(=O)c(C(=O)O)cn(C5CC5)c4cc3Cl)[C@H](C)O2)C(C)[C@@H](O[C@@H]2O[C@H](C)C[C@H](N(C)C)[C@H]2O)[C@](C)(O)C[C@@H](C)CN(C)[C@H](C)[C@@H](O)[C@]1(C)O` (single isomer, unassigned), the MIC (Streptococcus pyogenes [1]) is reported as ≤ 0.125 µg/mL, the MIC (Haemophilus influenzae) is reported as 2 µg/mL (≈ 1.65 µM) and the MIC (Streptococcus pyogenes [2]) is reported as 0.5 µg/mL (≈ 0.413 µM). For the same compound, the MIC (Staphylococcus aureus [3]) was 0.5 µg/mL (≈ 0.413 µM), the MIC (Streptococcus pneumoniae [4]) was 0.25 µg/mL (≈ 0.206 µM) and the MIC (Streptococcus pneumoniae [5]) was ≤ 0.125 µg/mL. For the same compound, the MIC (Staphylococcus aureus [6]) was ≤ 0.125 µg/mL, the MIC (Moraxella catarrhalis) was 0.25 µg/mL (≈ 0.206 µM) and the MIC (Staphylococcus aureus [7]) was 0.5 µg/mL (≈ 0.413 µM). For the same compound, the MIC (Streptococcus pyogenes [8]) was 1 µg/mL (≈ 0.825 µM), the MIC (Streptococcus pyogenes [9]) was 0.25 µg/mL (≈ 0.206 µM) and the MIC (Staphylococcus aureus [10]) was > 64 µg/mL. The MIC (Streptococcus pneumoniae [11]) was 0.25 µg/mL (≈ 0.206 µM).
In the case of `CCC1OC(=O)[C@H](C)[C@@H](O[C@H]2C[C@@](C)(OC)[C@@H](OC(=O)CNC(=O)CCNCCOCCNc3cc4c(=O)c(C(=O)O)cn(C5CC5)c4cc3Cl)[C@H](C)O2)C(C)[C@@H](O[C@@H]2O[C@H](C)C[C@H](N(C)C)[C@H]2O)[C@](C)(O)C[C@@H](C)CN(C)[C@H](C)[C@@H](O)[C@]1(C)O` (single isomer, unassigned), the MIC (Streptococcus pyogenes [1]) is reported as ≤ 0.125 µg/mL, the MIC (Haemophilus influenzae) is reported as 2 µg/mL (≈ 1.63 µM) and the MIC (Streptococcus pyogenes [2]) is reported as 1 µg/mL (≈ 0.816 µM). The MIC (Staphylococcus aureus [3]) was 1 µg/mL (≈ 0.816 µM), the MIC (Streptococcus pneumoniae [4]) was 1 µg/mL (≈ 0.816 µM) and the MIC (Streptococcus pneumoniae [5]) was ≤ 0.125 µg/mL. For the same compound, the MIC (Staphylococcus aureus [6]) was ≤ 0.125 µg/mL, the MIC (Moraxella catarrhalis) was 0.5 µg/mL (≈ 0.408 µM) and the MIC (Staphylococcus aureus [7]) was 2 µg/mL (≈ 1.63 µM). For the same compound, the MIC (Streptococcus pyogenes [8]) was 2 µg/mL (≈ 1.63 µM), the MIC (Streptococcus pyogenes [9]) was 0.5 µg/mL (≈ 0.408 µM) and the MIC (Staphylococcus aureus [10]) was > 64 µg/mL. For the same compound, the MIC (Streptococcus pneumoniae [11]) was 0.5 µg/mL (≈ 0.408 µM).
With `CCC1OC(=O)[C@H](C)[C@@H](O[C@H]2C[C@@](C)(OC)[C@@H](OC(=O)CNC(=O)CCNCCOCCOCCNc3cc4c(cc3F)c(=O)c(C(=O)O)cn4C3CC3)[C@H](C)O2)C(C)[C@@H](O[C@@H]2O[C@H](C)C[C@H](N(C)C)[C@H]2O)[C@](C)(O)C[C@@H](C)CN(C)[C@H](C)[C@@H](O)[C@]1(C)O` (single isomer, unassigned) the MIC (Streptococcus pyogenes [1]) was ≤ 0.125 µg/mL, the MIC (Haemophilus influenzae) was 8 µg/mL (≈ 6.38 µM) and the MIC (Streptococcus pyogenes [2]) was 16 µg/mL (≈ 12.8 µM). The MIC (Staphylococcus aureus [3]) was 16 µg/mL (≈ 12.8 µM), the MIC (Streptococcus pneumoniae [4]) was 8 µg/mL (≈ 6.38 µM) and the MIC (Streptococcus pneumoniae [5]) was ≤ 0.125 µg/mL. For the same compound, the MIC (Staphylococcus aureus [6]) was 0.5 µg/mL (≈ 0.399 µM), the MIC (Moraxella catarrhalis) was 2 µg/mL (≈ 1.6 µM) and the MIC (Staphylococcus aureus [7]) was 32 µg/mL (≈ 25.5 µM). The MIC (Streptococcus pyogenes [8]) was 32 µg/mL (≈ 25.5 µM), the MIC (Streptococcus pyogenes [9]) was 4 µg/mL (≈ 3.19 µM) and the MIC (Staphylococcus aureus [10]) was > 64 µg/mL. For the same compound, the MIC (Streptococcus pneumoniae [11]) was 4 µg/mL (≈ 3.19 µM).
In the case of `CCC1OC(=O)[C@H](C)[C@@H](O[C@H]2C[C@@](C)(OC)[C@@H](OC(=O)CNCCCNCCOCCNc3cc4c(cc3F)c(=O)c(C(=O)O)cn4C3CC3)[C@H](C)O2)C(C)[C@@H](O[C@@H]2O[C@H](C)C[C@H](N(C)C)[C@H]2O)[C@](C)(O)C[C@@H](C)CN(C)[C@H](C)[C@@H](O)[C@]1(C)O` (single isomer, unassigned), the MIC (Streptococcus pyogenes [1]) is reported as ≤ 0.125 µg/mL, the MIC (Haemophilus influenzae) is reported as 2 µg/mL (≈ 1.67 µM) and the MIC (Streptococcus pyogenes [2]) is reported as 2 µg/mL (≈ 1.67 µM). For the same compound, the MIC (Staphylococcus aureus [3]) was 1 µg/mL (≈ 0.836 µM), the MIC (Streptococcus pneumoniae [4]) was 2 µg/mL (≈ 1.67 µM) and the MIC (Streptococcus pneumoniae [5]) was ≤ 0.125 µg/mL. For the same compound, the MIC (Staphylococcus aureus [6]) was 0.25 µg/mL (≈ 0.209 µM), the MIC (Moraxella catarrhalis) was 1 µg/mL (≈ 0.836 µM) and the MIC (Staphylococcus aureus [7]) was 2 µg/mL (≈ 1.67 µM). For the same compound, the MIC (Streptococcus pyogenes [8]) was 4 µg/mL (≈ 3.35 µM), the MIC (Streptococcus pyogenes [9]) was 0.5 µg/mL (≈ 0.418 µM) and the MIC (Staphylococcus aureus [10]) was > 64 µg/mL. The MIC (Streptococcus pneumoniae [11]) was 0.25 µg/mL (≈ 0.209 µM).
For `CCC1OC(=O)[C@H](C)[C@@H](O[C@H]2C[C@@](C)(OC)[C@@H](OC(=O)CNC(=O)CCNCCOCCNc3cc4c(cc3F)c(=O)c(C(=O)O)cn4C3CC3)[C@H](C)O2)C(C)[C@@H](O[C@@H]2O[C@H](C)C[C@H](N(C)C)[C@H]2O)[C@](C)(O)C[C@@H](C)CN(C)[C@H](C)[C@@H](O)[C@]1(C)O` (single isomer, unassigned), the MIC (Streptococcus pyogenes [1]) was ≤ 0.125 µg/mL, the MIC (Haemophilus influenzae) was 4 µg/mL (≈ 3.31 µM) and the MIC (Streptococcus pyogenes [2]) was 8 µg/mL (≈ 6.61 µM). The MIC (Staphylococcus aureus [3]) was 4 µg/mL (≈ 3.31 µM), the MIC (Streptococcus pneumoniae [4]) was 8 µg/mL (≈ 6.61 µM) and the MIC (Streptococcus pneumoniae [5]) was ≤ 0.125 µg/mL. The MIC (Staphylococcus aureus [6]) was 0.25 µg/mL (≈ 0.207 µM), the MIC (Moraxella catarrhalis) was 1 µg/mL (≈ 0.827 µM) and the MIC (Staphylococcus aureus [7]) was 4 µg/mL (≈ 3.31 µM). For the same compound, the MIC (Streptococcus pyogenes [8]) was 16 µg/mL (≈ 13.2 µM), the MIC (Streptococcus pyogenes [9]) was 4 µg/mL (≈ 3.31 µM) and the MIC (Staphylococcus aureus [10]) was > 64 µg/mL. For the same compound, the MIC (Streptococcus pneumoniae [11]) was 4 µg/mL (≈ 3.31 µM).
